Screens deposited in PubChem BioAssay by several laboratories.
A selection: hits, their analogues and other compounds. The true share with any hit is near 2.3%.
ASAP1 inh = ASAP1 ArfGAP inhibition; Q9ULH1; ASAP1-stimulated ARF1 GTP hydrolysis, GDP FP detection; inhibition, % at 16.5 µM; actives 0.19% (n = 360,000); in the data active means inhibition above about 25%;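 further: 0% = vehicle with enzyme and substrate and 100% = no enzyme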
Target sequence (Q9ULH1 325-724 limits assumed): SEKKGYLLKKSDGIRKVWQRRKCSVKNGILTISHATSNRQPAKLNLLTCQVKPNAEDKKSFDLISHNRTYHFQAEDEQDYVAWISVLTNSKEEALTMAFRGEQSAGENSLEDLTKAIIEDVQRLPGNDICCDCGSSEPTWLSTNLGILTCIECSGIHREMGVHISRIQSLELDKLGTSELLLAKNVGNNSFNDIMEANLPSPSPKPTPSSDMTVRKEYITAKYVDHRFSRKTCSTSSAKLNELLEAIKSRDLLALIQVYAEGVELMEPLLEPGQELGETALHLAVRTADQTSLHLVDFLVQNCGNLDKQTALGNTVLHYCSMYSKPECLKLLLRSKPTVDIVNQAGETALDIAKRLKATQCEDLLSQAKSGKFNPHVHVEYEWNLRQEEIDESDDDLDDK
SKKanGAS inh = inhibitors of SKKanGAS S. pyogenes growth in kanamycin (SK-promoter or general growth effect); AID 1662; inhibition, % at 7.5 µM; BacTiter-Glo, 6 h; actives 1.3% (n = 300,000);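 active means mean replicate score, as percent of positive control median, at least 50; inconclusive means mean below 50 but one replicate at or above 50; inactive means mean and every replicate below 50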;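 further: strain carries kanamycin resistance gene driven by streptokinase promoter and grows in 40 µg/ml kanamycin; loss of luminescence reflects streptokinase promoter inhibition or plain growth inhibition; 0% = median of DMSO wells and 100% = positive control at its reference dose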
Calb FLC = affects C. albicans growth with fluconazole; actives 0.57% (n = 300,000); C. albicans CaCi-2 + fluconazole, Alamar Blue growth, 48 h; growth inhibition, % (concentration not given with the values);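 active means growth inhibition above about 58% in most replicates, limit read from the data, passing the limit was not always enough; inconclusive means exactly half the replicates above a set limit; inactive means most replicates below a set limit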;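 further: all wells also contain fluconazole at 8 µg/ml as a sub-toxic cotreatment; 0% = median of DMSO wells and 100% = median of geldanamycin control wells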
ARFGAP1 inh = inhibitors of rat ARFGAP1. inhibition, % at 16.5 µM. Arfgap1-stimulated ARF1 GTP hydrolysis, GDP FP detection. Q62848. actives 0.26% (n = 360,000);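 active means inhibition above a per-plate limit, mean inhibition of low control wells plus 3 SD, cut at about 25% in these data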;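 further: 0% = DMSO wells with enzyme and 100% = wells lacking Arfgap1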
Target sequence (Q62848 1-136 limits assumed): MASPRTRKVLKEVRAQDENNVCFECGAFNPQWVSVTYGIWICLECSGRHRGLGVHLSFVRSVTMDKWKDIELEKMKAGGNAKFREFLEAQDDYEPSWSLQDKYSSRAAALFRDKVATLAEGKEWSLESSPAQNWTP
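Material: rat Arfgap1 GAP domain (His6, aa 1-136), purified enzyme. Also added: human ARF1(Δ1-17)-GTP substrate. Compound dosing: 16.5 µM single point, 1.26% DMSO. Timing: enzyme reaction 120 min at 25 °C after 20 min preincubation. Signal: GDP detection by fluorescence polarization. Read-out basis: percent inhibition of GAP-stimulated GDP formation, scaled between DMSO and no-Arfgap1 medians.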
sPLA2-III inh = Blocks human group III sPLA2 activity; inhibition, % at 12.2 µM; Q9NZ20; actives 0.56% (n = 370,000); QFRET BODIPY PC-A2 liposome hydrolysis, fluorescence;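 active means inhibition above mean plus 3 SD of compounds lying within the high and low control bounds, cut at about 19% in these data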;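 further: 0% = median of test compound wells and 100% = no enzyme DMSO wells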
The depositor's hits bear a star; ? = inconclusive; · = no result shown.

SMILES	ASAP1 inh	SKKanGAS inh	Calb FLC	ARFGAP1 inh	sPLA2-III inh
O=C(CSc1nnc(-c2ccncc2)n1-c1ccc(Br)cc1)c1ccccc1	·	·	·	·	-30.4
N#Cc1c(NC(=O)c2nc3ncccn3n2)sc2c1CCCCC2	-3.4	·	95.3*	1.7	9.3
CCCCOc1cccc(C2C(C(=O)c3ccc(C)o3)=C(O)C(=O)N2Cc2ccco2)c1 (centres undefined)	-2.5	·	78.9*	-7.3	-4.0
COCCCNCCOCCSc1ccc(Cl)cc1	3.6	1.3	-54.5	-2.2	0.7
COc1ccccc1NC(=O)Nc1nc(CC(=O)N2CCN(c3ccccc3OC)CC2)cs1	-4.8	58.9*	-5.4	13.2	-17.4
CCN(C(=O)[C@H]1CC(=O)O[C@@H]1c1ccccc1)c1ccccc1	·	·	·	·	1.9
O=C(Nc1nnc(-c2ccc3c(c2)CCCC3)o1)c1ccc(Cl)cc1Cl	0.0	96.0*	84.5*	-2.4	-8.5
Cc1ccc(-c2nn(-c3ccccc3)cc2/C=N/n2c(-c3cccs3)n[nH]c2=S)cc1	-1.7	55.0*	-1.9	-13.1	-4.0
COc1ccc(Cl)cc1-c1cc(C(=O)NCc2ccccc2)[nH]n1	-1.1	·	·	1.4	-18.9
O=C1c2ccccc2C(=O)c2[nH]c(=O)[nH]c21	5.2	62.3*	46.5	0.5	3.1
Cc1onc(C(=O)Nc2sc3c(c2C#N)CCCC3)c1[N+](=O)[O-]	12.2	3.9	82.0*	-1.3	8.4
CCC(C)(C)c1ccc(OCCCC[n+]2cccc(C)c2C)c(C(C)(C)CC)c1	-10.8	14.6	109.4*	-2.1	-41.5
Cc1nn(-c2ccccc2)c(C)c1/C=N/NC(=O)c1ccccc1O	6.8	-2.3	-6.0	5.4	-5.2
S=C(Nc1ccc(Nc2ccccc2)cc1)Nc1ccccn1	1.5	66.0*	-4.2	4.0	3.6
COc1ccc(OCCCCc2c(C)n[nH]c2C)cc1	1.6	-4.1	0.7	-1.3	-6.3
Cc1cccc(N=Nc2c(C)[nH]n(C(N)=S)c2=O)c1C	5.9	13.3	105.4*	4.0	-12.9
CC(C)(C)C(=O)COC(=O)c1cc2ccccc2cc1O	14.2	-5.2	18.2	6.7	-12.0
CCOc1ccc(C2CC(c3ccc(CC)cc3)n3nc(N)nc3N2)cc1 (centres undefined)	8.9	1.3	10.7	-1.1	16.5
Cc1noc(C)c1S(=O)(=O)N(CCc1ccccc1)Cc1ccccc1	-12.9	54.4*	3.9	8.5	-5.5
C=C(C)C(O)CC/C(C)=C/Cc1c(O)ccc(C(=O)/C=C/c2ccc(O)cc2)c1O (centres undefined)	13.6	·	·	20.6	-49.5
CCCCNc1c2c3c(cccc3n(C)c1=O)C(=O)c1ccccc1-2	·	53.6*	-11.1	·	·
S=c1[nH]nc(-c2ccncc2)n1/N=C/c1cn(-c2ccccc2)nc1-c1ccccc1	9.1	50.8*	2.9	-12.6	-7.3
Oc1c(Br)cc(Br)cc1CNc1cnc2ccccc2c1	-0.8	61.3*	10.5	-0.1	-16.9
C/C(=N\NC(=O)c1cc2ccccc2cc1O)c1cccs1	2.3	71.1*	47.9	10.5	-4.9
CCOC(=O)Nc1ccc(OCc2nnc3c4ccccc4c(C)nn23)cc1	-13.4	93.6*	-3.9	-8.7	-6.2
SMILES	ASAP1 inh	SKKanGAS inh	Calb FLC	ARFGAP1 inh	sPLA2-III inh
CCCC(=O)OC(C(=O)Nc1cc(C(F)(F)F)ccc1Cl)c1ccccc1 (centres undefined)	-1.6	-13.3	-0.3	8.5	-119.6
CN(C)/C=N/c1nc(Sc2ccc(C(F)(F)F)cc2[N+](=O)[O-])n[nH]1	-9.5	-4.2	-3.3	-13.2	3.1
C/C(=C/c1c[n+](Cc2ccc3c(c2)OCO3)c(N)[nH]1)Cn1[nH]c(=O)n(-c2ccccc2)c1=O	·	·	·	·	3.1
COc1ccc(OC)c(/C=C2\S/C(=N/NC(=O)c3ccc4ccccc4c3)NC2=O)c1	0.5	106.4*	-3.9	-8.2	-5.8
Nn1c(SCC(=O)Nc2ccccc2-c2ccccc2)nnc1-c1cc(-c2ccc(F)cc2)n[nH]1	·	·	·	·	-4.3
O=C(O)c1sc2cc(C(F)(F)F)cnc2c1-c1ccccc1	25.0*	10.2	?	12.1	2.4
Cn1c(=O)oc2ccc(S(=O)(=O)Nc3ccc(Cl)cc3[N+](=O)[O-])cc21	3.4	·	·	0.2	7.6
CCOc1ccc2nc3cc(NCc4ccc(OC)cc4)ccc3c(N)c2c1	·	13.0	102.0*	·	·
CC(C)[C@H](NC(=O)OCc1ccccc1)C(=O)N[C@@H](Cc1ccccc1)C1(O)CN(C)C(C(=O)NCc2ccccn2)CO1 (some centres undefined)	·	·	·	·	-3.6
S=C(NCc1cccs1)Nc1cccc(Cl)c1	·	4.6	-14.6	·	·
COc1ccc(-c2nnc(NC(=O)c3ccc(S(=O)(=O)N4CCc5ccccc5C4)cc3)o2)cc1	·	94.1*	96.7*	·	·
O=S1(=O)c2ccc(N3CCN(Cc4ccccc4F)CC3)cc2Oc2ccccc2CN1Cc1cn(Cc2cccc(F)c2)nn1	·	·	·	·	-10.5
CCc1ccc(-c2cc(C(=O)N/N=C/c3ccccn3)[nH]n2)cc1	12.7	5.7	-1.7	5.7	2.4
S=C(NN=Cc1ccc2c(c1)OCO2)NN=Cc1ccc2c(c1)OCO2	21.1	·	·	19.0	-1.6
COc1cc(NC(=O)c2ccc([N+](=O)[O-])o2)ccc1NC(=O)c1ccco1	0.1	5.6	·	10.4	0.7
COc1ccccc1CCn1cnc(-c2ccc(F)cc2)c1C(C)C	-4.7	·	·	-8.4	-4.2
O=C(Nc1ccc(-c2csc(Nc3ccc(Cl)cc3)n2)cc1)c1cc([N+](=O)[O-])cc(C(F)(F)F)c1	11.6	75.4*	-2.5	-4.9	0.6
Oc1[nH]c(N=C2N=c3ccccc3=N2)c2ccccc12	12.2	82.1*	64.3	2.5	9.7
CCCCc1nnn2c1C1c3cc(-c4cccnc4)ccc3CCN1C(=O)C2 (centres undefined)	-2.5	·	·	12.5	-10.0
COc1ccc(OC)c(-c2cc(C(F)(F)F)c3c(n2)sc2c(O)cc(=O)[nH]c23)c1	-3.4	81.5*	-0.2	-4.2	-0.2
Nc1ccc2c(c1)C/C(=C/c1ccco1)C2=O	1.5	11.2	-21.7	8.2	22.3*
Cc1cc(Br)ccc1OCC(=O)NNC(=O)C(=O)Nc1ccccc1	-9.9	36.6	88.6*	-9.8	0.5
FC(F)c1nc2ccccc2[nH]1	-11.0	4.0	-5.2	6.9	0.6
O=C(OCn1ncc(Cl)c(Cl)c1=O)c1ccccc1Cl	-0.4	12.5	107.9*	0.6	-2.0
COc1cccc(CCNC(=O)CCc2nc(-c3ccccc3F)no2)c1	·	·	·	·	1.5
c1ccc(-c2nn(Cc3ncco3)c3ccccc23)cc1	·	·	·	·	-3.1
COc1ccccc1-c1cccc(-c2nc(C(=O)Nc3nccs3)cc3c2[C@H](CCO)N(C(C)=O)C3)c1	3.7	·	·	11.7	-14.1
CN1CCCN(C(=O)CSc2nnc(-c3cccnc3)n2C2CCCCC2)CC1	·	·	·	·	6.8
CCc1ccc(N2C=C(C(=O)OC)C(c3ccc(OC)cc3)C(C#N)=C2N)cc1 (centres undefined)	-7.8	·	·	7.9	-15.2
O=C(NC(=S)Nc1ccc(N2CCOCC2)c(Cl)c1)c1cccs1	2.5	64.7*	-4.0	-1.4	6.6
